Laboratory results reported in ChEMBL document CHEMBL2424622, “Development of amino-pyrimidine inhibitors of c-Jun N-terminal kinase (JNK): kinase profiling guided optimization of a 1,2,3-benzotriazole lead” (Bioorg Med Chem Lett, 2013).

What was measured:
[1] = target: T1, Tyrosine-protein kinase ZAP-70 (Homo sapiens) (UniProt P43403); experiment: Competitive binding affinity to ZAP70 (unknown origin) at 10 uM in presence of ATP relative to control
T1 sequence (whole entry): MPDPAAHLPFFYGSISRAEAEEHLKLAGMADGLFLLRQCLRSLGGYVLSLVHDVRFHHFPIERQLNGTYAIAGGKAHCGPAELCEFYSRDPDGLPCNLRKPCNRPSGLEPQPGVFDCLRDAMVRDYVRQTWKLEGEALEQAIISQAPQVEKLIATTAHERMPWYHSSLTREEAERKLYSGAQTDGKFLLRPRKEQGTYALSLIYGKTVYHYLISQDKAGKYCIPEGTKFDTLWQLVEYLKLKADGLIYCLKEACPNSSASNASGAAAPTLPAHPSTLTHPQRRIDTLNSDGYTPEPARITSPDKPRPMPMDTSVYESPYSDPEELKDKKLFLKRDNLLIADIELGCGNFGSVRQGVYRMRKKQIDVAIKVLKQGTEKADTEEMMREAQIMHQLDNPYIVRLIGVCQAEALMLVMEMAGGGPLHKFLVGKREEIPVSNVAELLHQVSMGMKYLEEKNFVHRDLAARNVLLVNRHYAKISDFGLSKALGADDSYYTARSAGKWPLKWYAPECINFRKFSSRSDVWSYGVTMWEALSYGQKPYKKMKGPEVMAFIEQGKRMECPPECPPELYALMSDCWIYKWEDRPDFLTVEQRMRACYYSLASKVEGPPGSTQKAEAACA

[2] = test system: Receptor-type tyrosine-protein kinase FLT3 (Homo sapiens), P36888 [UNDEFINED MUTATION]; experiment: Competitive binding affinity to FLT3 ITD mutant (unknown origin) at 10 uM in presence of ATP relative to control
Sequence of Receptor-type tyrosine-protein kinase FLT3 (Homo sapiens), P36888 [UNDEFINED MUTATION] (P36888 whole entry, looked up, change not shown): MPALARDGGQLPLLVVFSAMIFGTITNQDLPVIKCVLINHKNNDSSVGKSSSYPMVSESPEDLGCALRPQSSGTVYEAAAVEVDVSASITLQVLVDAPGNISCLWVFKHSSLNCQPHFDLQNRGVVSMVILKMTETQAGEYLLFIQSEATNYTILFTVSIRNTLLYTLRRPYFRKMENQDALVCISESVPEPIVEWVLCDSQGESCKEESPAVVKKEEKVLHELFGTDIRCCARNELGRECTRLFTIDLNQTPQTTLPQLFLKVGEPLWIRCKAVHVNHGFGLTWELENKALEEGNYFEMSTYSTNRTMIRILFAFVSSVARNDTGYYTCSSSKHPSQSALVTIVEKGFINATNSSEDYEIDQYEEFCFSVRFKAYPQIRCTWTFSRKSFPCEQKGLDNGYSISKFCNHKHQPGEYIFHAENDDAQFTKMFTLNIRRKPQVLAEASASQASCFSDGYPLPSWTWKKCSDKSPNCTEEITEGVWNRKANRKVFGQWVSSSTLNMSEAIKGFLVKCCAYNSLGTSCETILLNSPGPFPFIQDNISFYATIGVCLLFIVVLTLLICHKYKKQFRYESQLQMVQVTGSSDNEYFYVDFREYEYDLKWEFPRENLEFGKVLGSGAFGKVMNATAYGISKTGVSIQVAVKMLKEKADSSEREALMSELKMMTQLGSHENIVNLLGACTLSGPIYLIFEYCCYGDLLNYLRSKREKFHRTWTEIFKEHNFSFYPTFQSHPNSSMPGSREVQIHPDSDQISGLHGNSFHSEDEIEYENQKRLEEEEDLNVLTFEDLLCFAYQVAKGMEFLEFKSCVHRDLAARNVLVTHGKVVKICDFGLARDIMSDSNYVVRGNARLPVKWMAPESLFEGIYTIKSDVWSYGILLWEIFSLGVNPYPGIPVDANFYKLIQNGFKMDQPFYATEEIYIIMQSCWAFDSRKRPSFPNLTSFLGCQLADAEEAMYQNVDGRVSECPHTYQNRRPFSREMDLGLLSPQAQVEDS

[3] = target: Mitogen-activated protein kinase 3 (Homo sapiens, UniProt P27361); experiment: Competitive binding affinity to ERK1 (unknown origin) at 10 uM in presence of ATP relative to control
Sequence of Mitogen-activated protein kinase 3 (P27361 whole entry): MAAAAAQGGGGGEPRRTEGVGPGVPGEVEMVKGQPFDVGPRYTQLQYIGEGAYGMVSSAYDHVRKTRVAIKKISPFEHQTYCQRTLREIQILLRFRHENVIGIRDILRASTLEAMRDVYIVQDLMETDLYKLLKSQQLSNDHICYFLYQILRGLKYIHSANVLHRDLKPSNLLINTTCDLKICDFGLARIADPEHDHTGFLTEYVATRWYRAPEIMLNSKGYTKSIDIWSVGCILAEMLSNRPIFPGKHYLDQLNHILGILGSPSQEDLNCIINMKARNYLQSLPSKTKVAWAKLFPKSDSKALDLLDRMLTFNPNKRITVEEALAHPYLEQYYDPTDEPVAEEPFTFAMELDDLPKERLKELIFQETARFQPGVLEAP
Outline: (§1)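 In vitro ATP-site competition binding assay, part of profiling against a diverse panel of 128 kinases. Each compound was tested at a single concentration of 10 µM. Kinome selectivity was summarized as S15 selectivity scores.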

[4] = target: cAMP-dependent protein kinase catalytic subunit beta (Homo sapiens) (UniProt P22694); experiment: Competitive binding affinity to PKAC-beta (unknown origin) at 10 uM in presence of ATP relative to control
Outline: (§2)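 In vitro ATP-site competition binding assay across a diverse panel of 128 kinases, with compound tested at a single concentration. Kinase selectivity scores (S15) were calculated from the panel profiles.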

[5] = target: Serine/threonine-protein kinase 25 (Homo sapiens) (UniProt O00506); experiment: Competitive binding affinity to YSK1 (unknown origin) at 10 uM in presence of ATP relative to control
Sequence of Serine/threonine-protein kinase 25 (Homo sapiens) (O00506 whole entry, looked up): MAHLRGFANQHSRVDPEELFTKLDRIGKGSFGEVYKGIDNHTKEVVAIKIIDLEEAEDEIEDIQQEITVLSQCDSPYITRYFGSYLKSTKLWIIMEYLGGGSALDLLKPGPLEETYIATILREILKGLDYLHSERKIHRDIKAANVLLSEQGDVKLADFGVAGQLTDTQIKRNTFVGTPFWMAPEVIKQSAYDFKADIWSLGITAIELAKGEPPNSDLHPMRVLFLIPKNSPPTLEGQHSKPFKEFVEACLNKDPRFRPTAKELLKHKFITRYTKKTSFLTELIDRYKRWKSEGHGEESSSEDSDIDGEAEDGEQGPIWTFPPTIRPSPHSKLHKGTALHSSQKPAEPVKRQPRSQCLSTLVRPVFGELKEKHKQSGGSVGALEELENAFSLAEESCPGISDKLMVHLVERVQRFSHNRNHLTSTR

[6] = target: T2, Serine/threonine-protein kinase 17B (Homo sapiens) (UniProt O94768); experiment: Competitive binding affinity to DRAK2 (unknown origin) at 10 uM in presence of ATP relative to control
T2 sequence (whole entry): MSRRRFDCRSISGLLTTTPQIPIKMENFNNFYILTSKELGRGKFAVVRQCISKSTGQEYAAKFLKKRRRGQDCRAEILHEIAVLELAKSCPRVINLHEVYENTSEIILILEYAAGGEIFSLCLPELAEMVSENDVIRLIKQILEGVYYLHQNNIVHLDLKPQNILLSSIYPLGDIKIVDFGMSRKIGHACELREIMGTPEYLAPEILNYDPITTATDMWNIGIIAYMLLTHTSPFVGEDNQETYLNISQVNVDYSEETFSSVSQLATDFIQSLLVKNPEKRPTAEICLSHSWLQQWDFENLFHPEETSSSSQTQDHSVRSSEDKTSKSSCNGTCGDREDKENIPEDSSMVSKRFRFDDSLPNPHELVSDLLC

[7] = test system: Mast/stem cell growth factor receptor Kit (Homo sapiens), P10721 [V559D,V654A]; experiment: Competitive binding affinity to KIT V559D/V654A double mutant (unknown origin) at 10 uM in presence of ATP relative to control; outline: as §1
Sequence of Mast/stem cell growth factor receptor Kit (Homo sapiens), P10721 [V559D,V654A] (P10721 whole entry V559D/V654A): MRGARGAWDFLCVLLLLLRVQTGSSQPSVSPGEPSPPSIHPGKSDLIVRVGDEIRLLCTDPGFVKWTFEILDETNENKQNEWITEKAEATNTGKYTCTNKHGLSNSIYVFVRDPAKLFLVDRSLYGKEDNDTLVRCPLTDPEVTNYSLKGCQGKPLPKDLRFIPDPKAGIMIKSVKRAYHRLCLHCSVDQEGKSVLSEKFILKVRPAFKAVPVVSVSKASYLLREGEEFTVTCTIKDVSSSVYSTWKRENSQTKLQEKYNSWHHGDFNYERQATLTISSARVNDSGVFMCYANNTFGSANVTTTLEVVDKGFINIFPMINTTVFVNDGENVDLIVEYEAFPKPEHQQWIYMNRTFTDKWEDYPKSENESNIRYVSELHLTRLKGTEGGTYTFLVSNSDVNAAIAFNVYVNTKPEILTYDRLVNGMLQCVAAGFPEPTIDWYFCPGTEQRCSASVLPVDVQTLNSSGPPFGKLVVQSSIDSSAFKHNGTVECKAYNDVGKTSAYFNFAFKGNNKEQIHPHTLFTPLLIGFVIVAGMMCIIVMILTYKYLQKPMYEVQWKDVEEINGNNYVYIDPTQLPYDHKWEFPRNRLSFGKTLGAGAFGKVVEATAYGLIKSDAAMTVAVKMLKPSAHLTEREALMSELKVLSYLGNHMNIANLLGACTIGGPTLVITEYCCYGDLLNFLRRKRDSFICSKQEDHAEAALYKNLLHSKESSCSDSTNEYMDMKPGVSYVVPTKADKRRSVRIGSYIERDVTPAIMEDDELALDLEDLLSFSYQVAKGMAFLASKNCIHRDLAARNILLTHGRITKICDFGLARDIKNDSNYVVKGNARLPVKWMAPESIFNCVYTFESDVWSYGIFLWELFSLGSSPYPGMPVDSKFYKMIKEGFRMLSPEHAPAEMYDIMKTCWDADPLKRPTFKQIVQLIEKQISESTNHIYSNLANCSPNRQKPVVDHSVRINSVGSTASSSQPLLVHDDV

[8] = target: Serine/threonine-protein kinase 38-like (Homo sapiens) (UniProt Q9Y2H1); experiment: Competitive binding affinity to NDR2 (unknown origin) at 10 uM in presence of ATP relative to control; outline: as §2
Sequence of Serine/threonine-protein kinase 38-like (Homo sapiens) (Q9Y2H1 2-464 limits assumed): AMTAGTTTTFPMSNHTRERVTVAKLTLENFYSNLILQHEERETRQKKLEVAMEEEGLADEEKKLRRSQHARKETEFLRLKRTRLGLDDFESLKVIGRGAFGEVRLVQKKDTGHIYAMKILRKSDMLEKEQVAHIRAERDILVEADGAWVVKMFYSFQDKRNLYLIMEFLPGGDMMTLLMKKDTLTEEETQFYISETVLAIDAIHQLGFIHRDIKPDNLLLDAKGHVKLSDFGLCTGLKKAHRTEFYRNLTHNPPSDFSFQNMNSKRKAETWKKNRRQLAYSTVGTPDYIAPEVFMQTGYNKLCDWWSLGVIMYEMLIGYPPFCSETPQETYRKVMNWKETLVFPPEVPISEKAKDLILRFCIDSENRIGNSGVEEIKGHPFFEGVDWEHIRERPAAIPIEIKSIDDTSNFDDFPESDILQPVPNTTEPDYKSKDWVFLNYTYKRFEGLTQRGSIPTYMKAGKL

[9] = target: Serine/threonine-protein kinase 32B (Homo sapiens) (UniProt Q9NY57); experiment: Competitive binding affinity to YANK2 (unknown origin) at 10 uM in presence of ATP relative to control
Sequence of Serine/threonine-protein kinase 32B (Homo sapiens) (Q9NY57 whole entry): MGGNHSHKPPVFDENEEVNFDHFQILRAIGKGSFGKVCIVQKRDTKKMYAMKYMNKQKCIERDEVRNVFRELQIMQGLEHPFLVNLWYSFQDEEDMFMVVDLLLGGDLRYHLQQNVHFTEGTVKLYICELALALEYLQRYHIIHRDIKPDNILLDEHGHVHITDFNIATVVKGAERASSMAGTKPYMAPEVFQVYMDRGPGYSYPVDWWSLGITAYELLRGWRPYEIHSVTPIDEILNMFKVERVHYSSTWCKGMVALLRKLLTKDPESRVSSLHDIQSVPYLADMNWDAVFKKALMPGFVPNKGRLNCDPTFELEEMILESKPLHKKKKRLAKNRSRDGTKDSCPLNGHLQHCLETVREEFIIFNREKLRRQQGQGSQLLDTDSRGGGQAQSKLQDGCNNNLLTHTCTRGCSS

[10] = target: T3, Calcium/calmodulin-dependent protein kinase type IV (Homo sapiens) (UniProt Q16566); experiment: Competitive binding affinity to CAMK4 (unknown origin) at 10 uM in presence of ATP relative to control
T3 sequence (whole entry): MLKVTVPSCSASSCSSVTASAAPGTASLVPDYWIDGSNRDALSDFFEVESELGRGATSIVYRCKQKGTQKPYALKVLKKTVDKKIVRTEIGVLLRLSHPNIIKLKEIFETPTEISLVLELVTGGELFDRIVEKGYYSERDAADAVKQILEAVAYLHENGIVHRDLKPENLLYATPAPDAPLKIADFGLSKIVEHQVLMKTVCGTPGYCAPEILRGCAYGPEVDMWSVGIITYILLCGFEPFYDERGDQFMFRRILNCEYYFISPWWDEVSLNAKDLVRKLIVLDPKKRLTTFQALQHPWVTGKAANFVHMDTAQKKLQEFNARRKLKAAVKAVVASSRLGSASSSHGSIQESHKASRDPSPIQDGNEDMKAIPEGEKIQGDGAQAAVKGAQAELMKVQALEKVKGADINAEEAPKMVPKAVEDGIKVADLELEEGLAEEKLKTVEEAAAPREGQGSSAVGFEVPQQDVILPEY

[11] = target: Serine/threonine-protein kinase PLK1 (Homo sapiens) (UniProt P53350); experiment: Competitive binding affinity to PLK1 (unknown origin) at 10 uM in presence of ATP relative to control
Sequence of Serine/threonine-protein kinase PLK1 (Homo sapiens) (P53350 whole entry): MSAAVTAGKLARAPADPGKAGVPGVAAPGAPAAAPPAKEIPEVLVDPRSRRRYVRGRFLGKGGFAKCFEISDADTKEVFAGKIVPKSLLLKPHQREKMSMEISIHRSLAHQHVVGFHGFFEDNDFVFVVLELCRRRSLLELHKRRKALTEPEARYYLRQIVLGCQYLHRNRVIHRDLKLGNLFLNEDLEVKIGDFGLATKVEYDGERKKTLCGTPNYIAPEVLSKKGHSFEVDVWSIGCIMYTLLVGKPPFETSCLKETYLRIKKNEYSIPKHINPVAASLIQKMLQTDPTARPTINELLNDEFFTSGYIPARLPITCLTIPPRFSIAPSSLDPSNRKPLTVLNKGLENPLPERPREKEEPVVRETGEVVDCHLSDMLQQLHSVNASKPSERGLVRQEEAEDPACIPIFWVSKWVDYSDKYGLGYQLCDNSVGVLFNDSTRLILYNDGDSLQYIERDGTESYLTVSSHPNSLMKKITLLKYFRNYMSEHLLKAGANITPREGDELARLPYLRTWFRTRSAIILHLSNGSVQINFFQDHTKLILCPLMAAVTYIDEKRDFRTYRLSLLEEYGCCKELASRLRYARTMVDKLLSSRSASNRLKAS

[12] = test system: Tyrosine-protein kinase ABL1 (Homo sapiens), P00519 [E255K]; experiment: Competitive binding affinity to ABL1 E255K mutant (unknown origin) at 10 uM in presence of ATP relative to control
[13] = target: Ribosomal protein S6 kinase alpha-2 (Homo sapiens) (UniProt Q15349); experiment: Competitive binding affinity to RPS6KA2 kinase domain 2 (unknown origin) at 10 uM in presence of ATP relative to control
Sequence of Ribosomal protein S6 kinase alpha-2 (Homo sapiens) (Q15349 whole entry, the tested form may be a part): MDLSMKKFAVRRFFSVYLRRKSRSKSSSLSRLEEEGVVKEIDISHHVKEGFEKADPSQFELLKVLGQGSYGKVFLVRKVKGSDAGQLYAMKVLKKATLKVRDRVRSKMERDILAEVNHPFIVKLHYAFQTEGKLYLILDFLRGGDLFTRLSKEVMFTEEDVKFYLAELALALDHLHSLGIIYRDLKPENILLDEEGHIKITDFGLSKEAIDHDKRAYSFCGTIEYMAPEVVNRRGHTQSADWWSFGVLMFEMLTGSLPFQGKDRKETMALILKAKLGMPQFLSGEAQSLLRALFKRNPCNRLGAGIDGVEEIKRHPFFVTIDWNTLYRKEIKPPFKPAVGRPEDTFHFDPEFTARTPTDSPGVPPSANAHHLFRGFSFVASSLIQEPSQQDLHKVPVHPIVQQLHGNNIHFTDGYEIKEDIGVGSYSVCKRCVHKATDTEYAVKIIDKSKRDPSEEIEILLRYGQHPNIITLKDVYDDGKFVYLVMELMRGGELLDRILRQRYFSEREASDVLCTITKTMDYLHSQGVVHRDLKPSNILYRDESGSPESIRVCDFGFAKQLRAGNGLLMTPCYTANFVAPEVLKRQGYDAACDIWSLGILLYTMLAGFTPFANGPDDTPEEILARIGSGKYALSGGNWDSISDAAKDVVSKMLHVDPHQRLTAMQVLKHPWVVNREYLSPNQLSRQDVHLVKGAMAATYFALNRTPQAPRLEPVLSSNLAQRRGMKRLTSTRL

Row | Compound | inhibition [1] | inhibition [2] | inhibition [3] | inhibition [4] | inhibition [5] | inhibition [6] | inhibition [7] | inhibition [8] | inhibition [9] | inhibition [10] | inhibition [11] | inhibition [12] | inhibition [13]
1 | O[C@H]1CC[C@H](Nc2nccc(-n3nnc4ccccc43)n2)CC1 | < 50% | 98% | < 50% | < 50% | 78% | 86% | 67% | < 50% | < 50% | 72% | < 50% | < 50% | 87%
2 | CS(=O)(=O)CCCOc1cccc2c1ccn2-c1ccnc(N[C@H]2CC[C@H](C(=O)N3CCC(O)CC3)CC2)n1 | – | – | > 85% | – | – | – | – | – | – | – | – | – | –
3 | O[C@H]1CC[C@H](Nc2nccc(-n3ncc4ccccc43)n2)CC1 | < 50% | 100% | < 50% | < 50% | 77% | 91% | 87% | < 50% | < 50% | < 50% | < 50% | < 50% | < 50%
4 | O[C@H]1CC[C@H](Nc2nccc(-c3n[nH]c4ccccc34)n2)CC1 | < 50% | 100% | 80% | < 50% | – | – | 82% | 72% | < 50% | – | < 50% | < 50% | –
5 | O[C@H]1CC[C@H](Nc2nccc(-n3ccc4ccccc43)n2)CC1 | < 50% | < 50% | < 50% | < 50% | 74% | < 50% | 64% | < 50% | < 50% | < 50% | < 50% | < 50% | < 50%
